According to ChEMBL document CHEMBL1932952, “Synthesis and biochemical analysis of 2,2,3,3,4,4,5,5,6,6,7,7-dodecafluoro-N-hydroxy-octanediamides as inhibitors of human histone deacetylases” (Bioorg Med Chem, 2012):

Columns and labels:
[1] = target: T1, Histone deacetylase-like amidohydrolase (Alcaligenes sp. (strain DSM 11172) (Bordetella sp. (strain FB188)), UniProt Q70I53); experiment: Inhibition of Bordetella FB188 HDAH using Boc-L-Lys(acetyl)-MCA as substrate by fluorogenic enzymatic assay
T1 sequence (Q70I53 whole entry): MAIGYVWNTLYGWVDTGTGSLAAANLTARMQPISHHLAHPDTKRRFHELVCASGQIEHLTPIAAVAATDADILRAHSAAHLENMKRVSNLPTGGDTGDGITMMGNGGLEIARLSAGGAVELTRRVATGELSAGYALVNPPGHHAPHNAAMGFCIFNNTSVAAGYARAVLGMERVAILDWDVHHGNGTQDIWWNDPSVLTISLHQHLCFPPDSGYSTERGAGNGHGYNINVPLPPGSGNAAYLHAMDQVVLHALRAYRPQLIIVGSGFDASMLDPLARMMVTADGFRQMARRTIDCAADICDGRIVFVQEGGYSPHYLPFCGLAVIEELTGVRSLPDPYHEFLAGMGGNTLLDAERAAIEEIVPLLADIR

Histone deacetylase 1 = Histone deacetylase 1 (Homo sapiens, UniProt Q13547); experiment: Inhibition of recombinant human HDAC1 using Boc-L-Lys(acetyl)-MCA as substrate by fluorogenic enzymatic assay
Histone deacetylase 1, sequence (Q13547 whole entry): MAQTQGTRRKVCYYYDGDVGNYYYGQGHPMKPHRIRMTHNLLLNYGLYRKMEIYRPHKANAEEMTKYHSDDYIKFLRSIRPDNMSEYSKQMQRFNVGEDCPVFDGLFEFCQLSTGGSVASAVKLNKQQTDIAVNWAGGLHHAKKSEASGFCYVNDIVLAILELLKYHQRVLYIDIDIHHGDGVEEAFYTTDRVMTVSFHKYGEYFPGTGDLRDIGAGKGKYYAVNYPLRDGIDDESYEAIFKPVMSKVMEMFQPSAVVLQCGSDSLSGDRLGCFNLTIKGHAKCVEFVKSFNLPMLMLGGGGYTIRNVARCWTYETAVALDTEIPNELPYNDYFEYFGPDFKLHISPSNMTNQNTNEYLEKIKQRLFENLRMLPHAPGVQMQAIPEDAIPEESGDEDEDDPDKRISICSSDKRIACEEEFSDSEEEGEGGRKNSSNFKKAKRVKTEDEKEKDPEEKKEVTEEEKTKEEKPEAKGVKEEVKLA

Histone deacetylase 7 = target: T2, Histone deacetylase 7 (Homo sapiens, UniProt Q8WUI4); experiment: Inhibition of recombinant human HDAC7 using Boc-L-Lys(trifluoroacetyl)-MCA as substrate by fluorogenic enzymatic assay
T2 sequence (Q8WUI4 whole entry): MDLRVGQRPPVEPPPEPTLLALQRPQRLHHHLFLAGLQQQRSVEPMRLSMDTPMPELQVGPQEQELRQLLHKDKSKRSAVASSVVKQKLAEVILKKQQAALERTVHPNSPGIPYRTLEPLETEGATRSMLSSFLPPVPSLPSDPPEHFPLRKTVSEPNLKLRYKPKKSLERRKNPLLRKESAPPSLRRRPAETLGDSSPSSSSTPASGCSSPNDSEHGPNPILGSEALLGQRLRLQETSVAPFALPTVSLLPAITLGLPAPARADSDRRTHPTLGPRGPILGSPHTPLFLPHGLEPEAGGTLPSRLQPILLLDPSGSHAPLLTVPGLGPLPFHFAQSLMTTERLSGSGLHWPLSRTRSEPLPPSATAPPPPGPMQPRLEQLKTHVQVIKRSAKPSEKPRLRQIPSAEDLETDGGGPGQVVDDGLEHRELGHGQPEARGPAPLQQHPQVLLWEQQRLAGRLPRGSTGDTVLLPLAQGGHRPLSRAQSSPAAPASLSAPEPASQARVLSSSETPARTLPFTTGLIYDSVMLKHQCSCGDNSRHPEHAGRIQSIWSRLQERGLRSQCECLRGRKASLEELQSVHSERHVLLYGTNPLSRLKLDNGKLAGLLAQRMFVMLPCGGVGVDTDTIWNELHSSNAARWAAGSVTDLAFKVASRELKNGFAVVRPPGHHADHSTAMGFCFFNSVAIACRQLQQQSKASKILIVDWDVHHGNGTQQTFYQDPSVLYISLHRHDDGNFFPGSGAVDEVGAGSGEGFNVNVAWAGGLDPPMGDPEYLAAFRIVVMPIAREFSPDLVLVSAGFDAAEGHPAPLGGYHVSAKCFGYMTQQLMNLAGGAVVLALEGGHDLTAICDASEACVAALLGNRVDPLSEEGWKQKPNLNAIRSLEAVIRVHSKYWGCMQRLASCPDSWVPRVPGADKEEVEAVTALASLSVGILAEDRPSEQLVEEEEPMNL

Histone deacetylase 8 = target: T3, Histone deacetylase 8 (Homo sapiens, UniProt Q9BY41); experiment: Inhibition of recombinant human HDAC8 using Boc-L-Lys(trifluoroacetyl)-MCA as substrate by fluorogenic enzymatic assay
T3 sequence (Q9BY41 whole entry): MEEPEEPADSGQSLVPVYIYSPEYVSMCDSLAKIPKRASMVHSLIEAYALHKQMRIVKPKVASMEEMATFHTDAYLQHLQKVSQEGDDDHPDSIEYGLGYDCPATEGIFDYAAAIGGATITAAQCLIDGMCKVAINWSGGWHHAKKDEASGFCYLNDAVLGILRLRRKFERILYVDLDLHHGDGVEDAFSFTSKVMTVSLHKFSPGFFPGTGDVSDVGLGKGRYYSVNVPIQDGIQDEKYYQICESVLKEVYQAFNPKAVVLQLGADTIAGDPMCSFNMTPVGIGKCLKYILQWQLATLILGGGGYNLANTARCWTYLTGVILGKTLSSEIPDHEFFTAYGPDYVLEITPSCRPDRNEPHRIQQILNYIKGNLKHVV

Histone deacetylase [2] = experiment: Inhibition of HDAC in human K562 cells using Boc-L-Lys(acetyl)-MCA as substrate by fluorogenic cellular assay; assay type: cell-based
Procedure, shortened: (§1)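 K562 cells were grown in RPMI with 10% FCS, L-glutamine and gentamycin, then pelleted. Lysis in 50 mM Tris–HCl pH 8.5, 1 M NaCl, 1 mM MgCl₂, Triton X-100 (up to 5× pellet volume), 2 h at 37 °C. The diluted lysate replaces recombinant enzyme in the two-step fluorogenic trypsin-coupled assay with substrate at 20 µM final. Read-out is AMC fluorescence (ex 390, em 460 nm), giving IC50.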

[3] = target: T4, Protein deacetylase HDAC6 (Homo sapiens, UniProt Q9UBN7); experiment: Inhibition of recombinant human HDAC6 using Boc-L-Lys(acetyl)-MCA as substrate by fluorogenic enzymatic assay
T4 sequence (Q9UBN7 whole entry): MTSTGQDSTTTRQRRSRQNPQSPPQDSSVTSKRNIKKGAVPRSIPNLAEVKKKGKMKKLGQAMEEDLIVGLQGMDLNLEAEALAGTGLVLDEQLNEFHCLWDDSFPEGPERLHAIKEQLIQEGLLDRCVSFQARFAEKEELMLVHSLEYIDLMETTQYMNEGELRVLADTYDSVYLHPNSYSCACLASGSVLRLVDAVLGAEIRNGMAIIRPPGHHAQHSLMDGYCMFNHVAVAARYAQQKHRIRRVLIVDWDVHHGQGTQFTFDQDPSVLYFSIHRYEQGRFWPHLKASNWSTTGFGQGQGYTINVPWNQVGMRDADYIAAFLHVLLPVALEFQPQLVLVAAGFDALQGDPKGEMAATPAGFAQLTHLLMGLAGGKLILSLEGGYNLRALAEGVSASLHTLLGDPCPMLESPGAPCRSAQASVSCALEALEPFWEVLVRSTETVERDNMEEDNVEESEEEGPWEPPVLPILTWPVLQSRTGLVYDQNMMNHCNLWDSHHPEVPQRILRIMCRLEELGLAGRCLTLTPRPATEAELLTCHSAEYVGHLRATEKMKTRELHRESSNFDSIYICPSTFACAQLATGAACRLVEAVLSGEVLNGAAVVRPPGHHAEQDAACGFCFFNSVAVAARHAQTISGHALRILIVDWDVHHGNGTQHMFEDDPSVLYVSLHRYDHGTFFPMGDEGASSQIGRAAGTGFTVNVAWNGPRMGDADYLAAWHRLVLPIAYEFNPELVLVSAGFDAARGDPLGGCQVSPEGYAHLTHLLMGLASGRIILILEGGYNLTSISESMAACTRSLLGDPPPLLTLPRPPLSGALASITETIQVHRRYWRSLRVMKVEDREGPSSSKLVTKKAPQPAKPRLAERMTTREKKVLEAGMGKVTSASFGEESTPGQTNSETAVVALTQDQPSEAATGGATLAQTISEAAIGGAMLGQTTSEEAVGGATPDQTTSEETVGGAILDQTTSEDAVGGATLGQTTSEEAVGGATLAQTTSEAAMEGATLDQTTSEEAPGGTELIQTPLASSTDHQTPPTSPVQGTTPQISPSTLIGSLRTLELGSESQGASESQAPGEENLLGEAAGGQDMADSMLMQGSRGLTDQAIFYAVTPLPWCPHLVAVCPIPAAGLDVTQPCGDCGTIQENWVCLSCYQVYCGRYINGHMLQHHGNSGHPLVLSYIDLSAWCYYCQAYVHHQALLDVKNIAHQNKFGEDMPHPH

[4] = target: T5, Histone deacetylase 7 (Homo sapiens) (UniProt Q8WUI4); experiment: Ratio of SAHA Kd to compound Kd for recombinant human HDAC7
T5 sequence (whole entry): T2 sequence (Q8WUI4 whole entry)

[5] = target: T6, Histone deacetylase 8 (Homo sapiens) (UniProt Q9BY41); experiment: Ratio of SAHA Kd to compound Kd for recombinant human HDAC8
T6 sequence (whole entry): T3 sequence (Q9BY41 whole entry)

Histone deacetylase [6] = experiment: Inhibition of HDAC in human K562 cells using Boc-L-Lys(trifluoroacetyl)-MCA as substrate by fluorogenic cellular assay; assay type: cell-based; procedure, shortened: as §1

SMILES	Kd [1] [µM]	Kd (Histone deacetylase 1) [µM]	Kd (Histone deacetylase 7) [µM]	Kd (Histone deacetylase 8) [µM]	IC50 (Histone deacetylase [2]) [µM]	Kd [3] [µM]	Ratio [4]	Ratio [5]	IC50 (Histone deacetylase [6]) [µM]
O=C(NO)C(F)(F)C(F)(F)C(F)(F)C(F)(F)C(F)(F)C(F)(F)C(=O)Nc1nc(-c2ccccc2)cs1	2.2	2.6	1.4	1.5	30	5.4	25	2	14
O=C(NO)C(F)(F)C(F)(F)C(F)(F)C(F)(F)C(F)(F)C(F)(F)C(=O)Nc1ccccc1	0.54	29	11	17	> 50	11	3	–	49
O=C(NO)C(F)(F)C(F)(F)C(F)(F)C(F)(F)C(F)(F)C(F)(F)C(=O)Nc1cccc2cc3ccccc3cc12	0.74	14	13	1.4	> 50	5.9	–	–	> 50
O=C(NO)C(F)(F)C(F)(F)C(F)(F)C(F)(F)C(F)(F)C(F)(F)C(=O)Nc1ccc(I)cc1	0.39	14	4.1	36	> 50	4.2	–	–	> 50
CCc1cccc(NC(=O)C(F)(F)C(F)(F)C(F)(F)C(F)(F)C(F)(F)C(F)(F)C(=O)NO)c1	0.19	16	3	13	> 50	1.3	–	–	42
